{
  "source": "ChEMBL document CHEMBL1221368",
  "about": "“Identification of small molecule compounds with higher binding affinity to guanine deaminase (cypin) than guanine” (Bioorg Med Chem, 2010)",
  "proteins": {"B1": {"name": "Guanine deaminase (Homo sapiens), Q9Y2T3 (protein)", "chain": "MCAAQMPPLAHIFRGTFVHSTWTCPMEVLRDHLLGVSDSGKIVFLEEASQQEKLAKEWCFKPCEIRELSHHEFFMPGLVDTHIHASQYSFAGSSIDLPLLEWLTKYTFPAEHRFQNIDFAEEVYTRVVRRTLKNGTTTACYFATIHTDSSLLLADITDKFGQRAFVGKVCMDLNDTFPEYKETTEESIKETERFVSEMLQKNYSRVKPIVTPRFSLSCSETLMGELGNIAKTRDLHIQSHISENRDEVEAVKNLYPSYKNYTSVYDKNNLLTNKTVMAHGCYLSAEELNVFHERGASIAHCPNSNLSLSSGFLNVLEVLKHEVKIGLGTDVAGGYSYSMLDAIRRAVMVSNILLINKVNEKSLTLKEVFRLATLGGSQALGLDGEIGNFEVGKEFDAILINPKASDSPIDLFYGDFFGDISEAVIQKFLYLGDDRNIEEVYVGGKQVVPFSSSV"}},
  "substrate": "Nc1nc2[nH]cnc2c(=O)[nH]1",
  "experiment": "Activity at GDA by colorimetric assay",
  "outline": "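Purified rabbit liver guanine deaminase, 8 × 10^-3 U, incubated with guanine at 2, 5, 7, 10, 12, 15, 17 and 20 µM plus inhibitor at 8 or 20 µM. Run in TBS (25 mM Tris-HCl, 137 mM NaCl, 2.7 mM KCl) at pH 7.4 and 25 °C. Guanine hydrolysis followed as OD change at 245 nm. Kinetic constants taken from Lineweaver–Burk plots (1/V vs 1/S).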",
  "data": [
    {"protein": "B1", "values": [
      {"measurement": "Km", "result": 11.2, "unit": "µM"}
    ]}
  ]
}
